Assay: Toxicity liver stage against HepG2, at 10uM
Type: cell-based
Set-up: test concentration 10 uM, cell line HepG2-A16-CD81EGFP
Conditions: human, HepG2-A16-CD81EGFP cells; read-out: INHIBITION
Summary of the method: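 Uninfected HepG2-A16-CD81EGFP cells, 3 × 10^3 per well, 1536-well, plated on prespotted compound at 10 μM final, parasite-free screening media added to match infected plates; puromycin 10 μM positive, DMSO 0.5% negative; run in parallel with 48 h PbLuc assay at 37 °C, 5% CO2; viability by CellTiter-Glo luminescence, normalized to controls.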

SMILES | cytotoxicity at 10 µM [%]
CNc1nc2c(s1)C(c1cccc(F)c1F)CC(=O)N2 (stereo not drawn) | -2.15
O=C(c1ccsc1)N1CCCC(c2cc(C(F)(F)F)[nH]n2)C1 (stereo not drawn) | -4.22
CN1CCCC(CCCc2cccnc2)(C(N)=O)C1 (stereo not drawn) | -7.86
O=C(c1cccnc1)N1CCc2ncnc(N3CCOCC3)c2CC1 | -79.3
O=C(O)[C@@H]1CN(C(=O)c2ccc(O)cc2)C[C@H]1c1cccc(F)c1 | -126
Cn1ncc2c(N3CCC(F)(F)CC3)nc(-c3ccncc3)nc21 | 9.74
O=C(c1nnn(-c2ccc(F)cc2)n1)N1CCC(O)CC1 | 5.86
CC(C)(O)CCc1cccc(C(=O)N[C@@H](CO)C(N)=O)c1 | 4.76
CN1CCC(Cc2noc(CCc3nc4ccccc4nc3O)n2)CC1 | 7.23
CCC(=O)NC1CCCN(Cn2nc(C(C)(C)C)ccc2=O)C1 (stereo not drawn) | -1.69
CC(C)N(C)Cc1nnc2n1CCCN(c1cnccn1)C2 | 0.0861
CCc1nc(C2CCCN(C(=O)c3ccccc3F)C2)no1 (stereo not drawn) | 2.64
Cc1ccc([C@@H]2CN(S(=O)(=O)Cc3ccccc3)C[C@H]2N(C)C)cc1 | -2.85
CC1=NN(c2ccc(C(=O)N3CCCC(n4ccnc4)C3)cc2)CC1 (stereo not drawn) | -15.6
Cc1cnn(C2CCCN(C(=O)CCc3cscn3)C2)c1 (stereo not drawn) | -12.9
CCc1nnc(S(=O)(=O)Cc2cc(Cl)c3c(c2)OCO3)n1C | -46.3
CCN1CC(C(=O)NCc2ccccc2-n2cccn2)CC1=O (stereo not drawn) | 3.2
COC[C@@H]1CC[C@H]2[C@H](CCN2S(=O)(=O)Cc2ccccc2)O1 | 7.43
NC(=O)c1csc(C(=O)N2CCCC(n3ccnc3)C2)c1 (stereo not drawn) | -2.07
COCC(C)NC(=O)CCSc1ccc(F)cc1 (stereo not drawn) | 1.28
CC(C)c1cc(NCc2csc(N(C)C)n2)nc(N)n1 | 31.8
COC(=O)c1ccc(Cl)c(S(=O)(=O)Nc2ccc(F)c(C(N)=O)c2)c1 | 3.68
OC(c1ccccn1)C1CCN(Cc2cc3n(n2)CCNC3)CC1 (stereo not drawn) | 15.4

SMILES | cytotoxicity at 10 µM [%]
Cc1ccc(CNC(=O)COc2ccc3c(c2)OCC3O)cc1 (stereo not drawn) | -5.67
Cc1oc(-c2cccs2)nc1C(=O)N(C)C1(C#N)CCC1 | 5.09
Cc1cc(C)c(CNC(=O)N2CCCC2C(N)=O)c(=O)[nH]1 (stereo not drawn) | -0.241
Cc1c(I)cccc1C(=O)NCc1ncc[nH]1 | 17.3
O=C(NC1CC1)c1nc2c(o1)CN(c1ncccn1)C2 | 0.718
CCCc1ccc(N2CCN(Cc3nc4ccccc4n3C)CC2)cc1 | 7.06
CC(=O)c1ccccc1-c1nc(CC2CCN(C)CC2)no1 | -17.5
Cc1c(OCC(=O)NCc2ccccc2Cl)c(=O)ccn1C | -40.5
CN(C)C(=O)N1CCc2c(COCC3CC3)cncc2C1 | -68.2
CC(C)CN1CC(C(=O)NCCOc2ccc3c(c2)OCO3)CC1=O (stereo not drawn) | -1.39
CNc1cc(N2CCCC2CNCc2cccs2)ncn1 (stereo not drawn) | -12.3
Cc1noc(CN2CC(=O)N(C)c3ccccc3C2=O)n1 | -5.03
Cc1nn(C)cc1C(=O)Nc1cccc(CN2CCC(CO)CC2)c1 | -10.2
Cc1nc(C)c(CNC(=O)NC2CC(C)(C)OC2(C)C)s1 (stereo not drawn) | -0.864
c1cnc(N2CCC3(CCN(Cc4ccncc4)CC3)CC2)nc1 | -1.85
Cc1cccc(CN2CCc3cc(C(=O)O)c(N(C)C)nc3CC2)n1 | 3.68
O=C1CCc2cc(OCCN3CCc4cncnc4C3)ccc2N1 | -7.2
CCOCC1c2c(ncn2C(C)C)CCN1C(=O)C1CC1 (stereo not drawn) | 10.5
Cc1cccc(C(C)CNS(=O)(=O)CCCC#N)c1 (stereo not drawn) | -2.17
CC(C)CC(=O)N1CCCC1c1nccnc1Nc1ncccn1 (stereo not drawn) | -13.8
O=C(Nc1ccccn1)N(CCO)Cc1ccsc1 | 2.12
O=C1CCCC2=Nc3nonc3NC(c3cc(Cl)ccc3F)C12 (stereo not drawn) | 35.5
c1cc(CN2CCO[C@@H]3CNC[C@@H]32)cs1 | 9.22

SMILES | cytotoxicity at 10 µM [%]
c1cc2c(cc1CN(Cc1nc(C3CC3)no1)C1CCCC1)OCO2 | -10.6
CC(=O)Nc1ccc(CNC(=O)CNCc2sc(C)nc2C)cc1 | 6.95
CNC(=O)CCS(=O)(=O)Cc1cc(Cl)c2c(c1)OCCO2 | -4.89
Cc1ccc(CCN2CCCC23Cc2ccccc2CNC3=O)cc1 (stereo not drawn) | 7.41
OC1CCCN(Cc2ccnc(-c3cccnc3)n2)C1 (stereo not drawn) | 14
COc1ncc(-c2ccc(O)cc2)c(OC)n1 | -2.42
Fc1ccccc1Cc1noc(CN2CCC(N3CCSCC3)CC2)n1 | -6.47
CCN(C(=O)CN1CCCC1c1ccc(OC)cc1)c1ccccc1C (stereo not drawn) | 0.623
CCc1noc(CN2CCC(NC(=O)c3ccc(C)s3)CC2)n1 | -5.04
CC(C)(C)n1cc(C(=O)N2CCN(Cc3ccco3)CC2)cn1 | -7.36
CC(c1ccccc1)N(C)C(=O)CNCCn1cccn1 (stereo not drawn) | 4.58
COc1ccc(C(O)CNC(=O)NCCc2csc(C)n2)cc1 (stereo not drawn) | -6.16
CCCc1cc(NC(=O)c2cccc(N3CCCNC3=O)c2)n[nH]1 | 3.14
CCc1ocnc1C(=O)N1CCCC1c1noc(C(C)C)n1 (stereo not drawn) | -8.69
Cc1noc(C)c1C(=O)N1CCCC1(C)C(=O)NC1CCCC1 (stereo not drawn) | -1.33
O=C(NC1CCCC1)c1cnn2c(-c3ccco3)ccnc12 | 10.2
O=S(=O)(Cc1ccc(F)cc1)NCc1nnc2n1CCC2 | 3.82
c1cnc(N2CCCC3(CCN(Cc4ccncc4)C3)C2)nc1 (stereo not drawn) | 0.436
COCc1nnc(-c2cccc(C(=O)N(C)CC(C)(C)C)c2)o1 | -11.1
CC(C)c1nccn1CCCNC(=O)c1ccc(-c2cnn(C)c2)nc1 | -9.36
Cc1cccc(CNC2CCN(CCc3ccncc3)CC2)c1C | -9.04
Cn1cnnc1CNC(=O)Nc1ccc(OC2CCC2)c(F)c1 | 1.03
CC(C)c1nnc2n1CCN(C(=O)c1ccc3c(c1)CCC3)C2 | -10.7

SMILES | cytotoxicity at 10 µM [%]
CC(OCC(F)(F)F)C(=O)N1CCCC1 (stereo not drawn) | -14
Cc1csc(N2CCN(C(=O)C3(C#N)CCCCC3)CC2)n1 | -8.45
O=C(Cn1cnnn1)NC(c1ccccc1)c1ccc2c(c1)CCCO2 (stereo not drawn) | -1.47
O=C1CC2(CCN(C(=O)c3ccccn3)CC2)Oc2c(Br)cc(Br)cc21 | 11.5
CC(=O)N1CC(C(=O)N2CCCC(Cn3ccnc3C)C2)C1 (stereo not drawn) | 1.27
Cc1nc2c(c(C)c1CC(=O)Nc1cccc(C#N)c1)c(=O)[nH]n2C | 3.99
Cc1cc(C)n(CC(=O)NC2CCCCNC2=O)n1 (stereo not drawn) | -14.7
Cc1c(F)cccc1S(=O)(=O)NCCN | 1.99
Clc1cc(CN2CCCC(Cn3cncn3)C2)c2ncccc2c1 (stereo not drawn) | 6.64
O=C(Cc1ccsc1)NCCc1ccoc1 | 5.5
COc1ccc(C(C)NCc2cnnn2C)cc1F (stereo not drawn) | -9.72
c1csc(-c2noc(CCCN3CCCC3Cn3cccn3)n2)c1 (stereo not drawn) | -7.47
CN(Cc1noc2c1CCCC2)C(=O)Cn1c(=O)cnc2ccccc21 | -38.9
Cc1cc(C)n(CCN2CCN(C(=O)c3ccccc3Br)CC2)n1 | -4.86
Cc1noc([C@H]2COC[C@H]3CN(C(=O)Cc4cccs4)C[C@H]32)n1 | 3.3
Cc1nc(C)n(CC2CCCN2CCOc2ccc(C#N)cc2)n1 (stereo not drawn) | -10.1
CCNc1cc2c(nn1)CCN(C(=O)c1cccc(CSC)c1)C2 | -12.7
CCc1nccn1C1CCCN(C(=O)Cc2ccc(OC)c(F)c2)C1 (stereo not drawn) | -3.59
O=C1NC2(CCCN(C(=O)CCn3cncn3)C2)Oc2ccccc21 (stereo not drawn) | 3.08
CC1CCN(S(=O)(=O)N2CCC(Oc3cnccn3)CC2)CC1 | -2.76
CNc1cc(N2CCCC2CNCc2cccc(C(N)=O)c2)ncn1 (stereo not drawn) | -7.72
Nc1nc2nc(C3CCCN(C(=O)c4cscn4)C3)ccc2s1 (stereo not drawn) | -1.44
O=C(c1cnn2cc(CCO)cnc12)N1CCOC(C(F)(F)F)C1 (stereo not drawn) | 3.24

SMILES | cytotoxicity at 10 µM [%]
Cc1cc(NC(=O)C(C)N2CCCN(c3nccs3)CC2)on1 (stereo not drawn) | 1.79
COc1ccc(C2(NC(=O)C3CC(=O)N(C)C3)CCCC2)cc1 (stereo not drawn) | 14.7
CC(c1nnc(-c2ccccc2)o1)N1CCC(Nc2ccccc2)CC1 (stereo not drawn) | 5.1
CC(C)N(C)Cc1cc(=O)n2c(n1)CN(C(=O)c1ccc[nH]1)CCC2 | -105
COc1cc(CNCc2c(C)nn(C)c2N(C)C)ccc1C | -9.16
CCN(Cc1nc(COC)no1)Cc1ccccc1OCC(=O)O | -51.6
CCc1nc2n(n1)CC(NCC(=O)Nc1oc(C)c(C)c1C#N)CC2 (stereo not drawn) | -8.84
CCC(O)CNC(=O)c1coc(COc2ccc3sc(C)nc3c2)n1 (stereo not drawn) | 16.3
Cc1cnc(C)c(N2CCN(CCCc3[nH]nc(C)c3C)CC2)n1 | -10
Cc1noc(CN2CCC(c3ccnn3CCO)CC2)n1 | -9.62
CCc1ccc(CN2CCc3[nH]nc(C(=O)N4CCNC(=O)C4)c3C2)o1 | 17.5
COCCN1CCC12CCN(C(=O)c1ccc(C)nc1)C2 (stereo not drawn) | -102
Cc1cnn(CCNCc2cc(C#N)ccc2F)c1 | -10.1
CNC(=O)Cc1n[nH]c(-c2cncc(Br)c2)n1 | -4.97
CCS(=O)(=O)N1CCN(Cc2cccnc2)c2nc(C)ccc2C1 | -70.3
O=C(c1ccc2c(c1)CCC2)N1C[C@@H](CN2CCOCC2)[C@@H](CO)C1 | 20.7
COc1cccc(-c2nc(CC(=O)NC3(C)CCS(=O)(=O)C3)cs2)c1 (stereo not drawn) | 19
CSc1cc2c(cc1NC(=O)NCc1ccco1)OCCO2 | -5.08
CC(=O)Nc1cccc(-c2ccccc2CCN)c1 | -5.85
CCc1cc(NC(=O)N2CCC(Oc3cccnc3)C2)n(C)n1 (stereo not drawn) | 5.95
CC(C)NC(=O)CC1CC2(CCN(CC3CC3)CC2)Oc2ccccc21 (stereo not drawn) | -2.42

From ChEMBL document CHEMBL4513216, “Probing the Open Global Health Chemical Diversity Library for Multistage-Active Starting Points for Next-Generation Antimalarials” (ACS Infect Dis, 2020)
